# High-throughput results: PubChem BioAssay, several laboratories
# Mac1 fbg inh = CD11b/CD18-fibrinogen binding inhibition. P05107+P11215. K562 CD11b/CD18 adhesion to fibrinogen, ATPlite luminescence; Mn2+ added to activate the integrin. inhibition, % at 10 µM. hit rate 0.54% among 93,000;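 active = primary inhibition of 50% or more at 10 µM, then 40% or more on retest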
# RORa activator = RORA (human) activation | AID 560 | CHO-K1 Gal4-RORA LBD luciferase reporter, luminescence; percent increase over mock-subtracted basal signal | activation, % at 10 µM | hit rate 1.5% among 65,000 | P35398;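 active = activation above the mean of all tested compounds plus 3 SD, cut at about 49% in these data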;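 note: 0% = DMSO-treated RORA cells and 100% = added signal equal to DMSO minus mock-transfected cells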
# Target sequence (P35398 whole entry, looked up, the tested form may be a part): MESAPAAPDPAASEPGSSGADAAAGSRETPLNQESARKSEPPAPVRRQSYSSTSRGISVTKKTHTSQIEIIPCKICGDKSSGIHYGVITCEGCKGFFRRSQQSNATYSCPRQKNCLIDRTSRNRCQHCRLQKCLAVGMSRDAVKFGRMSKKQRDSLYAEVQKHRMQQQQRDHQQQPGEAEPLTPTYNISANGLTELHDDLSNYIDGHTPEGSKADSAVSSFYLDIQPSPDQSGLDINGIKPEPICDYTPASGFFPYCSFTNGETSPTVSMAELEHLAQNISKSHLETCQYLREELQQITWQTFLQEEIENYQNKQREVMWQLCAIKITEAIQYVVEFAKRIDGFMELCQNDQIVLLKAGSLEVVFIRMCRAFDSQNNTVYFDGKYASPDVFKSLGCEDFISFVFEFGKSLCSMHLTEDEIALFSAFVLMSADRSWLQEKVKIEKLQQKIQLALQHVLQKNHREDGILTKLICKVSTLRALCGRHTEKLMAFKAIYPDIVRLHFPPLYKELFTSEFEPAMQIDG
# Calb biofilm kill = kills Candida albicans biofilms; C. albicans biofilm + clotrimazole, Alamar Blue; hit rate 0.14% among 85,000; AID 834; inhibition, % at 6 µM;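 active = inhibition above 20%; inactive = inhibition below 20%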;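 note: preformed 24 hr biofilms exposed to compound for 48 hr; 0% = biofilm without compound and 100% = blank killed by clotrimazole plus chlorhexidine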
# CD11b adhes enh = enhancers of human CD11b/CD18 binding to fibrinogen. hit rate 0.07% among 93,000. K562 CD11b/CD18 adhesion to fibrinogen, ATPlite luminescence. P05107+P11215. AID 1499. activation, % at 10 µM;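 active = 10 µM primary screen giving 50% or more activity, confirmed by 40% or more on retest at that dose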
# SF1 activator = SF-1 (human) activation; CHO-K1 Gal4-SF-1 LBD luciferase reporter; % increase over DMSO SF-1-specific signal; activation, % at 10 µM; hit rate 1.9% among 65,000; AID 522;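 active = activation above the mean activation of all tested compounds plus 3 SD, cut at about 50% in these data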
#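 Test system: CHO-K1 cells with Gal4–hSF-1 LBD chimera plus Gal4-driven luciferase; Input: 4,000 cells/well; Compound: 10 µM only; Times: 20 h compound treatment, 37 °C; Measured by: steady-glow luciferase luminescence, read after 15 min reagent incubation; Measure: percent activation versus DMSO; Control set: DMSO and mock-transfected background; Replicates: one test per compound.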
# MT1-MMP txn act = MT1-MMP promoter transcription activation | AID 750 | HT1080 MT1-MMP promoter luciferase reporter, luminescence, overnight; active compounds read high | activation factor at 10 µM | hit rate 0.16% among 86,000;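 active = activation factor of at least 2 for MT1-MMP transcription at 10 µM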
# The depositor's hits bear a star; . = no result shown; ! = not confirmed by another sample. Shown are actives, neighbours in structure and some others; about 2.2% of the full set was active somewhere.
SMILES,Mac1 fbg inh,RORa activator,Calb biofilm kill,CD11b adhes enh,SF1 activator,MT1-MMP txn act
CN(C)c1ccc(C2=NOC(CN3C(=O)c4ccccc4S3(=O)=O)C2)cc1 (stereo not given),-4,60*,8,2,33,1.8
CC(OC(=O)c1nn(C(C)C)c(=O)c2ccccc12)C(=O)Nc1ncc(Cl)cc1Cl (stereo not given),2,.,.,0,.,.
Cc1cc(C(=O)N[C@@H](c2ccccc2)[C@]2(C)C[C@H]2[C@@H](C)C(=O)Nc2ccc3ccccc3c2)n(C)n1,.,.,.,.,.,1.3
O=C(CSCCN1C(=O)c2ccccc2C1=O)Nc1ccc2ccccc2c1,-9,.,.,-1,.,.
Cc1ccc(-c2csc(NC(=O)c3ccc4c(=O)n5c(nc4c3)CCCCC5)n2)cc1,30,.,.,24,.,.
COc1ccc(CNC(=O)[C@H](C)[C@H]2C[C@]2(C)[C@H](NC(=O)OCc2ccccc2)c2ccccc2)cc1OC,.,.,.,.,.,1.2
CCN(Cc1ccccc1)C(=O)CCCOc1ccccc1,-2,58*,7,2,32,1.5
CN(CC(=O)OCC(=O)c1c(N)n(C)c(=O)n(C)c1=O)S(=O)(=O)c1ccc(Cl)cc1,-11,.,.,2,.,.
COc1ccc(NC(=O)Nc2ccc3nccnc3c2)cc1,-2,57*,11,1,51*,1.3
CCCc1cc(C(=O)NC2CCCCC2)no1,-20,46,9,5,54*,1.4
N#C/C(=N\O)c1nc(-c2ccccc2)cs1,66*!,11,8,-5,-4,1.1
COc1ccc(S(=O)(=O)N2CCCCC2)cc1,8,.,7,0,.,1.1
Nc1nc(NC(=O)c2cccs2)nn1-c1ccccc1,-28,38,12,4,77*,1.3
Cc1cc2c(C)nc(-c3ccccc3)nc2o1,1,60*,0,8,58*,2*
CC(Cc1ccccc1)C(=O)NCCc1c[nH]c2ccccc12 (stereo not given),.,.,.,.,.,1.1
O=C(CN1C(=O)COc2ccc(S(=O)(=O)N3CCCC3)cc21)NC1CCCCCCC1,14,.,.,-3,.,.
CCN(CC)c1ccc(/C=C2\CCC(/C=N/NC(=O)c3ccc(=O)n(C)c3)=C2N2CCOCC2)cc1,-7,.,.,16,.,.
COC(=O)c1ccc(O)c(Sc2cc(C(=O)OC)ccc2O)c1,98*,-20,5,-7,-8,1.3
Cn1c(C(=O)N2CCc3ccccc3C2)cc2oc3ccccc3c21,.,22,.,.,57*,1.3
O=C(C1CC1)N1CCN(C(c2ccccc2)c2ccccc2)CC1,-18,.,41*,-5,.,1.1
COC(=O)[C@H](Cc1ccccc1)NC(=O)[C@H]1C[C@@H]1[C@H](NC(=O)OCc1ccccc1)c1ccccc1,.,.,.,.,.,1.2
CCOc1ccc(NC(=O)c2ccccc2O)cc1,.,-8,2,.,-6,0.9
Cn1nnc(NC(=O)c2cccc(OCc3ccccc3)c2)n1,-8,54*,-3,-2,48,1
Cn1c(SCC#N)nnc1-c1ccc2c(c1)OCO2,.,.,4,.,.,1.2
O=C(Nc1ccc(Nc2ccccc2)cc1)c1ccc(Br)o1,12,49*,6,-1,47,1.7
SMILES,Mac1 fbg inh,RORa activator,Calb biofilm kill,CD11b adhes enh,SF1 activator,MT1-MMP txn act
CCCCc1cc(O)c(CCCC)c(O)c1,7,50*,5,-5,35,1.2
COCCNC(=O)C1(CC(C)C)C=CCN1C(=O)OC (stereo not given),.,.,.,.,.,1.3
Cc1ccc(-c2nn(C)c(=O)c3ccccc23)cc1CNC(=O)Cn1nc(-c2ccccc2)c2ccccc2c1=O,-13,.,11,133*,.,1.3
Cc1ccccc1Nc1cc(=O)oc2ccccc12,11,.,.,-4,.,.
CCc1nnc(NC(=O)CSc2ccc(-c3nc4ccc(C)cc4[nH]3)cn2)s1,28,.,.,30,.,.
CCc1c2c(nc3cccc(C(C)C)c13)-c1cccc(=O)n1C2,.,.,.,.,.,1.2
COc1ccc(-c2c[n+]3c(n2-c2ccccc2)CCCCC3)cc1,23,.,.,1,.,.
O=C(Nc1nnc(CCc2ccccc2)s1)c1ccco1,-6,54*,1,-2,32,1.3
O=C(NCc1ccccc1Cl)c1ccc2nc[nH]c2c1,1,.,.,1,.,.
CCOc1ccc(NC(=O)c2ccccc2OC)cc1,-4,49*,-1,-4,73*,1.6
O=C(Nc1cccnc1)c1ccc(NC(=O)c2ccco2)cc1,9,-4,4,-2,20,1
c1ccc(OCc2nc(-c3ccccc3)no2)cc1,18,40,4,3,56*,1.6
Brc1ccc(-c2nc(N/N=C/c3cccnc3)c3ccccc3n2)cc1,101*,.,-2,-7,.,0.6
CC(=O)c1cnc2c(-c3ccc(Cl)cc3)cnn2c1C,.,.,6,.,.,2.1*
Cc1ccccc1N(CC(=O)Nc1ccccc1C(=O)NCc1ccco1)S(=O)(=O)c1ccccc1,-13,.,.,2,.,.
N#Cc1c(Cl)nc(SCc2ccccc2)nc1-c1ccccc1,74*,.,.,-10,.,.
Cc1ccc(C#CC[N+]2(CC#Cc3ccc(C)cc3)CCCCC2)cc1,73,.,.,-4,.,.
O=C(Nc1ccc(NC(=O)C2CC2)nc1)c1cccs1,1,18,10,-1,52*,1.4
O=C(Nc1ccc(CN2CCOCC2)cc1)c1cc2ccccc2o1,14,10,5,-3,86*,0.6
O=c1c(-c2ccccc2)n[nH]c2ccccc12,5,31,6,0,75*,1.1
CCC(C)NS(=O)(=O)c1ccc(S(=O)(=O)N(CCc2ccc(OC)c(OC)c2)Cc2cccs2)cc1 (stereo not given),61,.,.,-2,.,.
Cc1ccc(S(=O)(=O)N(Cc2ccc(Cl)cc2)c2ccccc2C(=O)NCc2ccco2)cc1,20,.,.,8,.,.
Nn1c(Nc2ccccc2)nc2ccccc21,-2,50*,.,-2,42,1.4
CCOC(=O)C1=C(C)Nc2nnnn2C1c1ccc(OC)c(Br)c1 (stereo not given),6,-4,8,-4,13,1.1
Cc1ccc(C(=O)OCc2cc3ccccc3[nH]c2=O)cc1,-21,22,4,-4,26,1
SMILES,Mac1 fbg inh,RORa activator,Calb biofilm kill,CD11b adhes enh,SF1 activator,MT1-MMP txn act
CNc1sc(C(=O)c2cccs2)c(N)c1-c1nc2ccccc2s1,2,32,5,22,79*,1.9
Cc1nc2ccccc2c(=O)n1NC(=O)c1ccccc1Cl,.,-14,13,.,1,1.1
Cc1ccc(NC(C)c2cc(Cl)ccc2O)cc1 (stereo not given),-25,.,35*,3,.,1.2
O=S(=O)(Nc1nc2ccccc2nc1N1CCN(c2ccccn2)CC1)c1ccc(Cl)cc1,102*,-3,.,-13,-12,1.3
Cc1ccc(OCC(=O)N2N=C(C(F)(F)F)CC2(O)C(C)(C)C)cc1C (stereo not given),80*,.,-1,-7,.,1.4
CNc1sc(C(=O)c2ccc(F)cc2)c(N)c1-c1nc2ccccc2s1,-2,.,4,0,.,1.6
O=C(/C=C/c1cc([N+](=O)[O-])ccc1OC(F)F)Nc1cccc(OC(F)F)c1,2,.,.,1,.,.
O=C(NC(NCc1cccnc1)C(Cl)(Cl)Cl)c1cccc2ccccc12 (stereo not given),16,.,.,-1,.,.
S=C(Nc1ccc(Cl)c(Cl)c1)NN1CCOCC1,4,.,.,-1,.,.
COc1cccc(/C=N/n2cnc3ccccc32)c1OC,14,.,4,-6,.,1.3
